In ChEMBL document CHEMBL1137665, “Antistaphylococcal activity of CG400549, a new experimental FabI inhibitor, compared with that of other agents” (2007):
Converted amounts (≈) assume the structure as drawn.

Tests used:
Assay type in all cases: functional
Staphylococcus aureus [1] = assay: Antimicrobial activity against vancomycin-resistant Staphylococcus aureus 510 Hershey after 18 passages by multi-step resistance selection technique
Method in brief: (§1)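 Multistep selection: 10 S. aureus strains (8 MRSA incl. two VRSA, two VISA; 2 MSSA) serially passaged daily at subinhibitory concentrations of each antimicrobial; MICs of mutants retested and compared with parent; clone identity versus parent confirmed by pulsed-field gel electrophoresis at study end.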

Staphylococcus aureus [2] = assay: Antimicrobial activity against methicillin-susceptible Staphylococcus aureus 543 after 17 passages by multi-step resistance selection technique
Method in brief: (§2)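 Multistep selection by daily serial passage of each strain in subinhibitory drug concentrations for the stated number of passages. Mutant MIC was then determined. Identity of mutants and parents was confirmed by pulsed-field gel electrophoresis.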

Staphylococcus aureus [3] = assay: Antimicrobial activity against methicillin-resistant Staphylococcus aureus 525 after 20 passages by multi-step resistance selection technique; method in brief: as §2
Staphylococcus aureus [4] = assay: Antimicrobial activity against vancomycin-resistant Staphylococcus aureus 509 Michigan after 14 passages by multi-step resistance selection technique; method in brief: as §1
Staphylococcus aureus [5] = assay: Antimicrobial activity against methicillin-resistant Staphylococcus aureus 525 after 14 passages by multi-step resistance selection technique; method in brief: as §2

| SMILES | MIC (Staphylococcus aureus [1]) [µg/mL] | MIC (Staphylococcus aureus [2]) [µg/mL] | MIC (Staphylococcus aureus [3]) [µg/mL] | MIC (Staphylococcus aureus [4]) [µg/mL] | MIC (Staphylococcus aureus [5]) [µg/mL] |
| --- | --- | --- | --- | --- | --- |
| CCCCCCCCCC(=O)N[C@@H](Cc1c[nH]c2ccccc12)C(=O)N[C@H](CC(N)=O)C(=O)N[C@@H](CC(=O)O)C(=O)N[C@@H]1C(=O)NCC(=O)N[C@@H](CCCN)C(=O)N[C@@H](CC(=O)O)C(=O)N[C@H](C)C(=O)N[C@@H](CC(=O)O)C(=O)NCC(=O)N[C@H](CO)C(=O)N[C@@H]([C@H](C)CC(=O)O)C(=O)N[C@@H](CC(=O)c2ccccc2N)C(=O)O[C@@H]1C | 8 (≈ 4.94 µM) | 8 (≈ 4.94 µM) | 8 (≈ 4.94 µM) |  |  |
| Cc1c(N)cccc1Cn1ccc(OCCc2cccs2)cc1=O [CG-400549] |  |  |  | > 64 | 4 (≈ 11.7 µM) |
